High-throughput results as filed in PubChem.
T cruzi repl: T. cruzi replication inhibition; T. cruzi beta-gal in NIH3T3, luminescence, 90 h; inhibition, % (test concentration not listed); hit rate 1.4% among 300,000; AID 1885;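 active = mean inhibition across valid replicates above about 55%, limit read from the data; inconclusive = mean below that limit but half or more replicates reach it; inactive = mean below it, under half of replicates reach it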;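 note: signal also drops with host cell toxicity which is not excluded here; 0% = plate median of DMSO wells and 100% = zero luminescence signal; higher percent means less beta-gal luminescence so fewer parasites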
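Test system: β-gal T. cruzi (Tulahuen C4) inside NIH/3T3 cells / Quantity: 5,000 cells/well / Measured by: luminescence from GalScreen with 0.05% NP40, read after 60 min / Medium: DMEM plus 2% FBS / Measure: parasite load inhibition, % / Reagent: Tulahuen C4 trypomastigotes, 5000/well / Schedule: co-culture of at least 90 h after 3 h attachment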
HSF1 inhib: HSF1 inhibition; NIH3T3-HGL HSE-luciferase, MG132-induced, luminescence 8 h; active compounds read low; activity change, negative = inhibition, % at 7.5 µM (by protocol); hit rate 0.77% among 300,000; AID 2098;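 active = more than half of replicate wells show activity change below -50%, luminescence cut by over half; inconclusive = some wells, but at most half, below -50%; inactive = no replicate well below -50%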;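 note: luciferase reports HSF-1 transcriptional activity via heat shock element; 0% = median of DMSO wells and -100% = zero luminescence signal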
HSF-1 act: increases HSF-1 driven luciferase reporter signal. NIH3T3-HGL HSF-1 luciferase reporter, MG132, 8 h; 100% = twice DMSO control signal. activation, % at 9 µM. hit rate 1.7% among 300,000. AID 504408;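 active = mean replicate activation of at least 50% with a set share of replicates each reaching 50%; inconclusive = only one of those two conditions met; inactive = mean below 50% and too few replicates reaching it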;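 note: 0% = median of the neutral control wells and 100% = twice that signal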
L major viab: reduces viability of Leishmania major promastigotes | resazurin fluorescence viability | inhibition, % at 10 µM | hit rate 9% among 200,000 | AID 1063; in the data active = inhibition above about 50%;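 note: promastigotes grown with compound for 44 hours at 28 °C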
Hsp70 act: Hsp70 transcriptional activation, primary screen. HeLa Hsp70 promoter luciferase reporter, luminescence; scaled: vehicle 0, proteasome-inhibitor control 100%. activation, % at 10 µM. hit rate 0.04% among 200,000;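 active = activation above the mean across all tested compounds plus 3 SD, cutoff set per campaign, cut at about 5.5% in these data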;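 note: 100% = MG132 at 30 µM as the positive control and 0% = DMSO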
* = called active by the depositor; ? = inconclusive; . = not tested or not shown. Only a selection was taken, and hits are over-represented in it overall.

SMILES	T cruzi repl	HSF1 inhib	HSF-1 act	L major viab	Hsp70 act
O=C(N/N=C/c1cc(Br)cc(Br)c1O)c1cccc(N2CCCC2=O)c1	61*	-9	-8	3	0
Cc1ccc([N+](=O)[O-])cc1-c1ccc(/C=C(\C#N)c2[nH]nc(N)c2C#N)o1	.	.	.	75*	0
CC12CCC(C/C1=N/NC(=O)Nc1ccccc1)C2(C)C (centres undefined)	25	9	11	95*	0
O=C(Nc1ccc(Cl)c(Cl)c1)Nc1ccccc1O	-12	47	92*	.	.
CSCC[C@H](NC(=O)C1CCN(S(=O)(=O)c2ccc(C)cc2)CC1)C(=O)NCc1ccco1	2	5	4	-7	0
COc1ccc(Br)cc1S(=O)(=O)n1ccnc1C	12	-9	-10	6	0
Cc1ccc(SC(c2ccccc2)C(Cn2cncn2)C(=O)c2ccccc2)cc1 (centres undefined)	-27	-1	-8	0	0
CN(C)CC#Cc1cncc(C(=O)NNC(=O)Nc2ccc(Cl)cc2)c1	-4	-5	19	.	.
COc1ccccc1N(C(=O)NCc1ccccc1)C1=NCC(C)S1 (centres undefined)	17	2	11	57*	0
Cc1ccccc1CNC(=O)c1ccccc1C	-17	-2	8	-6	-1
CCCCOc1ccc(C(=O)OC2CC(C)N(C)CC2C)cc1 (centres undefined)	48	-6	-1	98*	0
Cc1[nH]c2ccccc2c1C(c1ccncc1)N1CCN(c2ccccn2)CC1 (centres undefined)	-14	-4	-3	30	0
Cc1nnc(SCC(=O)N2c3ccccc3C(C)(c3ccccc3)CC2(C)C)s1 (centres undefined)	11	-4	32	42	-1
COCCNC(=O)Cn1cnc2c1c(=O)n(C)c(=O)n2C	-11	28	56*	0	0
Cc1ccc(S(=O)(=O)Nc2c(C)n(C)n(-c3ccccc3)c2=O)cc1	-5	-2	-16	-9	0
Cc1ccc(-c2c[n+](Cc3cccc(Cl)c3)c3n2CCC3)cc1	67*	-8	-11	.	.
CC(NC(=O)COC(=O)CCc1ccccc1)c1ccccc1 (centres undefined)	-5	-4	1	42	0
Cc1cccc(NC(=O)c2cc(-c3cc(C)ccc3O)n[nH]2)c1	-8	55	104*	.	.
Oc1ccc(C2=NN(c3ccccc3)C(c3ccc(F)cc3)C2)cc1 (centres undefined)	40	-75*	-80	.	.
O=C(Nc1nc(-c2ccco2)c(-c2ccco2)s1)c1cnccn1	70*	6	1	.	.
COc1ccccc1-n1c(C)c(C(C)=O)c2cc(O)ccc21	-5	3	1	.	.
CCOC(=O)C1CCN(C(=O)C2CCN(C(=O)c3ccc([N+](=O)[O-])cc3)CC2)CC1	30	-2	15	.	.
COc1cccc(NC(=O)CN(c2ccc(C)cc2)S(=O)(=O)c2c(C)nn(C)c2C)c1	-2	1	9	39	0
COc1cc(C)c(NC(c2ccccc2)c2ccccc2)cc1OC	3	18	39	91*	1
Cc1ccc(S(=O)(=O)N2CCN(c3ccccc3)CC2)cc1C(N)=O	-20	-4	3	-7	0
SMILES	T cruzi repl	HSF1 inhib	HSF-1 act	L major viab	Hsp70 act
CCCC(=O)N1CCN(c2ccc(NC(=O)c3cc4ccccc4o3)cc2Cl)CC1	48	-79*	-78	60*	0
COc1ccc2c(=O)c3c(=O)n(Cc4ccco4)c(-c4cc(OC)c(OC)c(OC)c4)nc3oc2c1	14	-35	-49	67*	0
CC(C(=O)N1CCOCC1)n1cc([N+](=O)[O-])cn1 (centres undefined)	-3	-5	0	4	0
COc1ccc(Nc2ncnc3sc(-c4ccccc4)cc23)cc1	31	-71*	-78	-1	0
COc1ccc(-c2oc3ncnc(NCCN4CCOCC4)c3c2-c2ccc(OC)cc2)cc1	?	0	-10	49	0
CCOC(=O)c1sc(NC(=O)c2ccco2)c(C#N)c1C	4	4	28	-9	0
Cc1ccc2c(c1)N(CC(=O)N1CCCC1)C(=O)CO2	2	0	6	.	.
COCCCn1c(C)nnc1-c1cnn(-c2ccccc2)c1N	-2	-4	-2	2	0
Cc1ccc(Nc2ccc(S(=O)(=O)N3CCOCC3)cc2[N+](=O)[O-])c(C)c1	17	19	10	4	0
Cc1ccc(OCC(=O)NCCCNC(=O)c2ccc(C)nc2)cc1	12	-1	3	.	.
COCCNc1nc(-c2ccccc2)nc2ccccc12	22	-3	1	84*	0
COc1ccc(/C=C/C(=O)CCC(=O)O)cc1	-2	2	-8	-1	0
c1ccc(OCCCCN2CCOCC2)cc1	13	-6	8	79*	1
CC1CN(Cc2cc(=O)oc3cc(O)ccc23)CC(C)O1 (centres undefined)	-3	-4	3	.	.
O=C(Nc1ccccc1Cl)c1ccccc1Oc1ccc(C(F)(F)F)cc1[N+](=O)[O-]	21	7	12	79*	-1
CCOc1ccccc1/C=C/c1onc(C)c1S(=O)(=O)N1CCC(C(=O)N(CC)CC)CC1	8	-60*	-70	.	.
CCOc1ccccc1NC(=O)C1=C(C)NC(=S)NC1c1cccs1 (centres undefined)	-2	-8	12	6	0
Nc1c(C(=O)OCC2CCCO2)c2nc3ccccc3nc2n1-c1ccc2c(c1)OCCO2 (centres undefined)	1	-36	-46	54*	0
Cn1cccc1CC(=O)NNC(=S)NC(=O)c1ccccc1Br	-17	-6	-1	-4	0
CN(Cc1ccccc1)C(=O)COC(=O)C1=NNC(=O)CC1	-8	1	11	52*	0
Cc1ccccc1/C=C\c1nc2ccccc2c(=O)n1Cc1ccccc1	26	9	5	99*	0
N=c1n(CCO)c2ccccc2n1CCOc1ccc(Cl)cc1Cl	21	-5	10	98*	0
COc1ccccc1N(C)S(=O)(=O)c1ccc(C(=O)OCC(N)=O)cc1	-32	-5	3	24	0
CC(OC(=O)c1ccc(-c2ccc([N+](=O)[O-])cc2)o1)C(=O)NC(N)=O (centres undefined)	-5	6	17	.	.
C=C(C)n1c(=O)n(Cc2ccccc2C)c2ccccc21	7	1	2	.	.
CCNC(=S)N(CCc1c(C)[nH]c2ccccc12)Cc1cccnc1	48	-4	3	.	.
Cc1[nH]c2ccccc2c1NC(=O)CN1CCN(c2cccc(C(F)(F)F)c2)CC1	.	.	.	8	0
COc1ccc(OCC(O)CN2CCc3ccccc3C2)cc1 (centres undefined)	-7	-3	22	.	.
Cc1ccnc(N2CCCC(C(=O)Nc3cccc(C)c3C)C2)n1 (centres undefined)	-10	0	4	.	.
